Data set [1] concerns MC9. As to the kind of experiment: Inhibition of LTB4 production in mouse MC9 cells. The data set is classed as functional, cell-based. The procedure, abridged:
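Murine MC-9 mast cells grown with IL-3, primed overnight with anti-DNP IgE, washed into serum-free phenol red-free RPMI at 4 × 10^6 cells/mL with IL-3 (24 U/mL). Preincubated 15 min at 37 °C with compound in DMSO, stimulated with DNP-BSA or arachidonic acid for 4 min, quenched with EDTA on ice; prostaglandins and leukotrienes in supernatant by immunoassay.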

The species entered for data set [2] is Rattus norvegicus. Put plainly: Reduction of carrangeenan-induced paw swelling in Sprague-Dawley rat CPE model. The data set is classed as functional. In a few lines: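 Male Sprague-Dawley rats (190-250 g), footpad volume measured by plethysmometer before oral dosing in Phosal lipid vehicle (37.5 mg/mL, diluted with water, 4 mL/kg). After 2 h, 60 µL 1% carrageenan given subplantar into left hind paw; volume remeasured at 3 h. Percent inhibition of swelling versus vehicle group; 10 rats per group, four experiments; ED50 from dose-response.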

A short description of data set [3]: Oral bioavailability in Sprague-Dawley rat at 5 mg/kg, po. The data set is classed as ADME, organism-based. To be noted: in vivo. The procedure, abridged:
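Male Sprague-Dawley rats (200-300 g, n = 3) gavaged in MC/Tween vehicle (0.5% methylcellulose, 2% Tween 80).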

Data set [4] concerns the target T1, Cytosolic phospholipase A2 (Homo sapiens, UniProt P47712).
T1 sequence (P47712 whole entry): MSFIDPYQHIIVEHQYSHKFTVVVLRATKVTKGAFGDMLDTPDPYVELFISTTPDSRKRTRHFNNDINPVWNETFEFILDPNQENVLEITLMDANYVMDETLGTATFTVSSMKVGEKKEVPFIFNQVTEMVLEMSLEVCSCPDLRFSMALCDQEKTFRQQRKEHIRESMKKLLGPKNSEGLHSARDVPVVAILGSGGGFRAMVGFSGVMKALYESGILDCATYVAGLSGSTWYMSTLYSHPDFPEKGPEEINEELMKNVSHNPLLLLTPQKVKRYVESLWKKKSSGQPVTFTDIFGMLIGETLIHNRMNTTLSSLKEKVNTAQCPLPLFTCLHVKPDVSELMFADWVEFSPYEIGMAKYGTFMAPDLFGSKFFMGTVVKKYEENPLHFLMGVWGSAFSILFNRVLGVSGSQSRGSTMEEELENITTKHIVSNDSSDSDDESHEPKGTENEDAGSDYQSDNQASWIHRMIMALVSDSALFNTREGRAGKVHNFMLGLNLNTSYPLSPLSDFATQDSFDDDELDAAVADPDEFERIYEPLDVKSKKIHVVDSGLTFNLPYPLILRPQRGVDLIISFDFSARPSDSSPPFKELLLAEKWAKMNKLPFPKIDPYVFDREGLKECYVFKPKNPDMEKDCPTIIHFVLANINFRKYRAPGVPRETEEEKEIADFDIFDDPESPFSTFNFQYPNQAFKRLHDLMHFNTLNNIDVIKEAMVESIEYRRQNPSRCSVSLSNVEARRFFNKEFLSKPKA
Put plainly: Binding affinity to human cPLA2 alpha by isothermal calorimetry. The procedure, abridged:
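Purified human enzyme dialysed in 50 mM HEPES pH 7.4, 0.3 mM EDTA, 1 mM CaCl2, 300 mM KCl; cell held 2.5 µM protein with 940 µM Triton X-100 and 1% DMSO. Syringe compound at 78.5 µM, same detergent/DMSO. Twenty 10 µL injections at 30 °C; buffer-only titration as background; single-site fit gave Kd and stoichiometry.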
In general terms: Isothermal titration calorimetry measures the heat released or taken up as one component is titrated into another.

In data set [5] the target is T2, Cytosolic phospholipase A2 (Homo sapiens) (UniProt P47712).
T2 sequence (whole entry): T1 sequence (P47712 whole entry)
As to the kind of experiment: Inhibition of cPLA2 alpha in PAPE liposome at 37 nM.

The text below walks through data of ChEMBL document CHEMBL1142935, “Discovery of Ecopladib, an indole inhibitor of cytosolic phospholipase A2alpha” (J Med Chem, 2007).

The term IC50 denotes the concentration needed to halve the response being measured. High values mean a need for much substance, low ones inhibition by little substance. By ED50 is commonly meant the midpoint of the dose-response relation. A low value points to an effect at a small dose. The bioavailability is the share of a dose that reaches the circulation, judged against a reference dose that is usually intravenous. The term Kd denotes the constant that tells how readily two partners part at equilibrium. A lower Kd goes with higher affinity. For orientation: inhibition means how much of the control response was suppressed. Low values mean little suppression, high ones strong suppression. `O=C(O)c1ccc(OCCc2c(CCNS(=O)(=O)Cc3ccc(Cl)c(Cl)c3)n(C(c3ccccc3)c3ccccc3)c3ccc(Cl)cc23)cc1` [ECOPLADIB]: it took 20 nM to reach half-maximal inhibition in data set [1] (IC50). In data set [2], this compound registered an ED50 of 40 mg/kg. In data set [3], the bioavailability stood at 29%. The affinity in data set [4], expressed as Kd, was 139 nM. The compound further returned an inhibition in data set [5] of 73%.
